Several values for one entry are separate records, joined by “and”; a condition that tells them apart may be missing. Equal values may be shown once. Each block holds one compound with its values, some of them ahead of it.
How the values were obtained:
SULT1A1 [1] = molecular target: T1, SULT1A1 (Homo sapiens, UniProt P50225); assay: Initial rate of 1-HP sulfonation by SULT1A1; assay type: biochemical
Procedure, shortened: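 Recombinant SULT1A1 at 1.0 nM dimer with MgCl2 5.0 mM and NaPO4 50 mM, pH 7.2, 25 ± 2 °C. Reactions started with PAPS: 2.0 μM saturates both sites, 0.30 μM only the first. Acceptor 8.0–200 nM. Product fluorescence read at λex 320 nm, λem 380 nm. […]. Duplicates; weighted least-squares fit in double-reciprocal form.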

SULT1A1 [2] = molecular target: T1, SULT1A1; assay: Equilibrium binding of TAM and 1-HP to SULT1A1 forms E, E·PAP, E·
Procedure, shortened: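 Acceptor titrated into SULT1A1 (0.05–10 μM dimer) with PAP 0–500 μM, MgCl2 5.0 mM, NaPO4 (25 or 50 mM), pH 7.2, 25 ± 2 °C. Intrinsic fluorescence read at λex 290 nm, λem 345 nm. Free enzyme had no PAP; 0.50 mM PAP saturates both sites; singly bound form used 9.0 μM dimer with 9.0 μM PAP. Biphasic phases fitted separately. Triplicates averaged; least-squares single-site fit.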

SULT1A1 [3] = molecular target: T1, SULT1A1; assay: Equilibrium binding of PAPS to SULT1A1; conditions: for Kd: pH 7.2, 25 °C
Procedure, shortened: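 Human SULT1A1, codon-optimised, expressed in E. coli BL21(DE3) with a His/GST/MBP tag, then tag-cleaved. PAPS titrated into enzyme with MgCl2 5.0 mM and NaPO4 50 mM, pH 7.2, 25 ± 2 °C. Intrinsic fluorescence read at λex 290–295 nm, λem 345 nm. Dimer 0.05 μM for high-affinity Kd; 3.0 μM for first-site stoichiometry and low-affinity phase; 475 μM for full-site, at λex 297 nm. Triplicates averaged; single-site-per-dimer fit.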

SULT1A1 [4] = molecular target: T1, SULT1A1; conditions: PAP bound to SULT1A1, in favor of pore closure; cited from earlier work
SULT1A1 [5] = molecular target: T1, SULT1A1; assay: Pre-steady-state PAPS binding; conditions: for Kd: read-out: koff/kon
Procedure, shortened: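 Stopped-flow, excitation 290 nm, emission above 330 nm. Enzyme solution (MgCl2 5.0 mM, NaPO4, pH 7.2, 25 ± 2 °C) mixed 1:1 with PAPS solution. High-affinity site: 30 nM dimer. Low-affinity site: 2.0 μM dimer pre-equilibrated with PAPS, then mixed with higher PAPS. Pseudo-first-order; three curves per concentration (each 8–10 shots) at four PAPS levels. Single-exponential kobs; kon from slope, koff from intercept.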

SULT1A1 [6] = molecular target: T1, SULT1A1; assay: Initial rate kinetics of TAM sulfation; assay type: biochemical
[7] = 1-HP as substrate, E·PAP form, [PAPS] 0.30 μM
[8] = acceptor binding to E (no nucleotide), pH 7.2, 25 °C
[9] = acceptor binding to E·(PAP)2 (TAM: PAP 0.50 mM; 1-HP: PAP 2.0 µM)
[10] = high-affinity PAPS binding site, pH 7.2, 25 °C
[11] = low-affinity PAPS binding site, dimer pre-equilibrated with PAPS

T1 sequence (P50225 whole entry): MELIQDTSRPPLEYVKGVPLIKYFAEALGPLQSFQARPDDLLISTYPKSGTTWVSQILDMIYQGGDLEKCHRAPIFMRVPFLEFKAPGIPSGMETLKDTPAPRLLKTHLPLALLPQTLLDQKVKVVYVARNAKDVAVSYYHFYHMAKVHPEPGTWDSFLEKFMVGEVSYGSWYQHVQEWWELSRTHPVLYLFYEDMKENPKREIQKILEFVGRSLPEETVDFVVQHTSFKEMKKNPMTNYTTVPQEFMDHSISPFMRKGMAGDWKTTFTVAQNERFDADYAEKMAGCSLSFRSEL

Structure (SMILES): Oc1ccc2ccc3cccc4ccc1c2c34 [1-HP, 1-hydroxypyrene]
kcat (SULT1A1 [1]; 1-HP as substrate, E·(PAP)2 form, [PAPS] 2.0 μM): 1000 (60) s^–1
Km (SULT1A1 [1]; [7]): 0.041 µM
kcat (SULT1A1 [1]; [7]): 130 (20) s^–1
effect of PAPS occupancy on Km (SULT1A1 [1]; 1-HP sulfonation): not affected by PAPS occupancy
increase in kcat, doubly vs singly occupied enzyme (SULT1A1 [1]; 1-HP sulfonation): ~8 fold
increase in turnover of each subunit, doubly vs singly occupied enzyme (SULT1A1 [1]; 1-HP sulfonation): 4 times
Kd (SULT1A1 [2]; [8]): 8000 nM
Kd (SULT1A1 [2]; [9]): 25 nM

Structure (SMILES): Nc1ncnc2c1ncn2[C@@H]1O[C@H](COP(=O)(O)O)[C@@H](OP(=O)(O)O)[C@H]1O [PAP, 3′,5′-diphosphoadenosine]
isomerization equilibrium constant, Kiso (SULT1A1 [4]): 26

The next lines start with results.

binding to SULT1A1 (SULT1A1 [3]; used in control titrations for inner-filter correction): does not bind SULT1A1
Structure (SMILES): Nc1ncnc2c1ncn2[C@@H]1O[C@H](COP(=O)(O)O)[C@@H](O)[C@H]1O [AMP, Adenosine monophosphate]

kon for the first site, aggregate value halved (SULT1A1 [5]; corrected for two subunits able to bind the first ligand): 1.0 μM^–1 s^–1
koff (SULT1A1 [5]; [10]): 0.70 (0.05) s^–1
kon (SULT1A1 [5]; [10]): 2.0 (0.1) μM^–1 s^–1
koff (SULT1A1 [5]; [11]): 29 (1) s^–1
kon (SULT1A1 [5]; [11]): 0.96 (0.01) μM^–1 s^–1
Kd (SULT1A1 [5]; high-affinity PAPS binding site): 370 nM
Kd (SULT1A1 [5]; low-affinity PAPS binding site): 30000 nM
Kd (SULT1A1 [3]; high-affinity PAPS binding site, SULT1A1 0.05 μM dimer): 370 nM
difference in affinities (Kd) of the two PAPS binding sites (SULT1A1 [3]; low- vs high-affinity site): 81 fold
Kd (SULT1A1 [3]; low-affinity PAPS binding site, SULT1A1 3.0 μM dimer): 30000 nM
Structure (SMILES): Nc1ncnc2c1ncn2[C@@H]1O[C@H](COP(=O)(O)OS(=O)(=O)O)[C@@H](OP(=O)(O)O)[C@H]1O [PAPS, 3′-phosphoadenosine 5′-phosphosulfate]
PAPS binding stoichiometry at the high-affinity site (SULT1A1 [3]; SULT1A1 3.0 μM dimer (16Kd)): 1.1 ± 0.2 PAPS molecules per dimer and 1.1 ± 0.1 PAPS molecules per dimer

Kd (SULT1A1 [2]; [8]): 670 nM
Kd (SULT1A1 [2]; [9]): 680 nM and 650 nM
stoichiometry of binding to E and E·(PAP)2 (SULT1A1 [2]; SULT1A1 10 μM dimer, PAP 0 or 0.50 mM): 2.0 ± 0.1 TAM bound per SULT1A1 dimer
ratio of Km for the singly and doubly occupied enzyme (SULT1A1 [6]): 23
Structure (SMILES): CC/C(=C(\c1ccc(O)cc1)c1ccc(OCCN(C)C)cc1)c1ccccc1 [TAM, 4-hydroxytamoxifen]

— publication PMC4230322 (Biochemistry, 2014)
